Values after ≈ are worked out from the molar mass of the structure shown.
What was measured:
Format in all cases: functional
[1] = tested on: Pseudomonas aeruginosa; test: Antimicrobial activity against Pseudomonas aeruginosa PAO1 by broth microdilution method
In short: (§1)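 Broth microdilution MICs of ceftazidime, aztreonam and piperacillin in 100 μl cation-adjusted Mueller-Hinton broth, with or without NagZ inhibitor PUGNAc at 0.5 mM or 5 mM; measurements in triplicate.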

[2] = tested on: Pseudomonas aeruginosa; test: Antimicrobial activity against ampD::lox gene-deficient Pseudomonas aeruginosa PAO1 by broth microdilution method; in short: as §1
[3] = tested on: Pseudomonas aeruginosa; test: Antimicrobial activity against dacB::lox gene-deficient Pseudomonas aeruginosa PAO1 by broth microdilution method; in short: as §1
[4] = tested on: Pseudomonas aeruginosa; test: Antimicrobial activity against ampD::lox gene-deficient Pseudomonas aeruginosa PAO1 harboring dacB gene by broth microdilution method; in short: as §1
[5] = tested on: Pseudomonas aeruginosa; test: Antimicrobial activity against Pseudomonas aeruginosa PAO1 by broth microdilution method in presence of 0.5 mM NagZ inhibitor PUGNAc; in short: as §1
[6] = tested on: Pseudomonas aeruginosa; test: Antimicrobial activity against ampD::lox gene-deficient Pseudomonas aeruginosa PAO1 by broth microdilution method in presence of 0.5 mM NagZ inhibitor PUGNAc; in short: as §1
[7] = tested on: Pseudomonas aeruginosa; test: Antimicrobial activity against dacB::lox gene-deficient Pseudomonas aeruginosa PAO1 by broth microdilution method in presence of 0.5 mM NagZ inhibitor PUGNAc; in short: as §1
[8] = tested on: Pseudomonas aeruginosa; test: Antimicrobial activity against ampD::lox gene-deficient Pseudomonas aeruginosa PAO1 harboring dacB gene by broth microdilution method in presence of 0.5 mM NagZ inhibitor PUGNAc
In short: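 MICs of ceftazidime, aztreonam and piperacillin determined by broth microdilution in cation-adjusted Mueller-Hinton broth, with 0.5 mM of the N-acetyl-β-glucosaminidase (NagZ) inhibitor PUGNAc added alongside the β-lactam and untreated controls run in parallel; all measurements performed in triplicate.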

[9] = tested on: Pseudomonas aeruginosa; test: Antimicrobial activity against Pseudomonas aeruginosa PAO1 by broth microdilution method in presence of 5 mM NagZ inhibitor PUGNAc; in short: as §1
[10] = tested on: Pseudomonas aeruginosa; test: Antimicrobial activity against ampD::lox gene-deficient Pseudomonas aeruginosa PAO1 by broth microdilution method in presence of 5 mM NagZ inhibitor PUGNAc; in short: as §1
[11] = tested on: Pseudomonas aeruginosa; test: Antimicrobial activity against dacB::lox gene-deficient Pseudomonas aeruginosa PAO1 by broth microdilution method in presence of 5 mM NagZ inhibitor PUGNAc; in short: as §1
[12] = tested on: Pseudomonas aeruginosa; test: Antimicrobial activity against ampD::lox gene-deficient Pseudomonas aeruginosa PAO1 harboring dacB gene by broth microdilution method in presence of 5 mM NagZ inhibitor PUGNAc; in short: as §1
[13] = tested on: Pseudomonas aeruginosa; test: Antimicrobial activity against nagZ::lox gene-deficient Pseudomonas aeruginosa PAO1 by Etest method
In short: (§2)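 MICs read from Etest strips on Mueller-Hinton agar per manufacturer's instructions; agents ceftazidime, cefepime, aztreonam, piperacillin, piperacillin-tazobactam, imipenem and meropenem.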

[14] = tested on: Pseudomonas aeruginosa; test: Antimicrobial activity against ampD::lox gene-deficient Pseudomonas aeruginosa PAO1 by Etest method; in short: as §2
[15] = tested on: Pseudomonas aeruginosa; test: Antimicrobial activity against dacB::lox gene-deficient Pseudomonas aeruginosa PAO1 by Etest method; in short: as §2
[16] = tested on: Pseudomonas aeruginosa; test: Antimicrobial activity against ampD::lox gene-deficient Pseudomonas aeruginosa PAO1 harboring dacB gene by Etest method; in short: as §2
[17] = tested on: Pseudomonas aeruginosa; test: Antimicrobial activity against ampD::lox, ampDh2::lox and ampDh3::lox gene-deficient Pseudomonas aeruginosa PAO1 by Etest method
In short: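 Etest strips on Mueller-Hinton agar, read per manufacturer's recommendations; P. aeruginosa PAO1 triple mutant deficient in ampD, ampDh2 and ampDh3 (lox deletions). Agents tested by Etest: ceftazidime, cefepime, aztreonam, piperacillin, piperacillin-tazobactam, imipenem, meropenem.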

[18] = tested on: Pseudomonas aeruginosa; test: Antimicrobial activity against ampD::lox, ampDh2::lox,ampDh3::lox and nagZ::lox gene-deficient Pseudomonas aeruginosa PAO1 by Etest method; in short: as §2
[19] = tested on: Pseudomonas aeruginosa; test: Antimicrobial activity against ampR::lox gene-deficient Pseudomonas aeruginosa PAO1 by Etest method; in short: as §2
[20] = tested on: Pseudomonas aeruginosa; test: Antimicrobial activity against ampC::lox gene-deficient Pseudomonas aeruginosa PAO1 by Etest method; in short: as §2
[21] = tested on: Pseudomonas aeruginosa; test: Antimicrobial activity against Pseudomonas aeruginosa PAO1 by Etest method; in short: as §2
[22] = tested on: Pseudomonas aeruginosa; test: Antimicrobial activity against ampD::lox and nagZ::lox gene-deficient Pseudomonas aeruginosa PAO1 by Etest method; in short: as §2
[23] = tested on: Pseudomonas aeruginosa; test: Antimicrobial activity against ampD::lox and nagZ::lox gene-deficient Pseudomonas aeruginosa PAO1 harboring dacB gene by Etest method; in short: as §2

Row | Compound | MIC [13] | MIC [14] | MIC [15] | MIC [16] | MIC [17] | MIC [18] | MIC [19] | MIC [20] | MIC [21] | MIC [22] | MIC [23] | also measured
1 | C[C@H]1[C@H](NC(=O)/C(=N\OC(C)(C)C(=O)O)c2csc(N)n2)C(=O)N1S(=O)(=O)O [AZTREONAM] | 4 µg/mL (≈ 9.19 µM) | 12 µg/mL (≈ 27.6 µM) | 24 µg/mL (≈ 55.1 µM) | 64 µg/mL (≈ 147 µM) | 32 µg/mL (≈ 73.5 µM) | 8 µg/mL (≈ 18.4 µM) | 4 µg/mL (≈ 9.19 µM) | 2 µg/mL (≈ 4.59 µM) | – | – | – | MIC [1]: 3 µg/mL (≈ 6.89 µM); MIC [2]: 6 µg/mL (≈ 13.8 µM); MIC [3]: 12 µg/mL (≈ 27.6 µM); MIC [4]: 32 µg/mL (≈ 73.5 µM); MIC [5]: 3 µg/mL; MIC [6]: 3 µg/mL; MIC [7]: 4 µg/mL; MIC [8]: 32 µg/mL; MIC [9]: 3 µg/mL; MIC [10]: 3 µg/mL; MIC [11]: 3 µg/mL; MIC [12]: 24 µg/mL
2 | C[C@@H](O)[C@H]1C(=O)N2C(C(=O)O)=C(SCCNC=N)C[C@H]12 [IMIPENEM ANHYDROUS] | 1 µg/mL (≈ 3.34 µM) | 2 µg/mL (≈ 6.68 µM) | 2 µg/mL (≈ 6.68 µM) | 2 µg/mL (≈ 6.68 µM) | 2 µg/mL (≈ 6.68 µM) | 1.5 µg/mL (≈ 5.01 µM) | 0.5 µg/mL (≈ 1.67 µM) | 0.5 µg/mL (≈ 1.67 µM) | 2 µg/mL (≈ 6.68 µM) | 1 µg/mL (≈ 3.34 µM) | 1 µg/mL (≈ 3.34 µM) | –
3 | CO/N=C(\C(=O)N[C@@H]1C(=O)N2C(C(=O)[O-])=C(C[N+]3(C)CCCC3)CS[C@H]12)c1csc(N)n1 [CEFEPIME] | 1.5 µg/mL (≈ 3.12 µM) | – | 12 µg/mL (≈ 25 µM) | 48 µg/mL (≈ 99.9 µM) | – | 3 µg/mL (≈ 6.24 µM) | 2 µg/mL (≈ 4.16 µM) | 1 µg/mL (≈ 2.08 µM) | 1.5 µg/mL (≈ 3.12 µM) | 1.5 µg/mL (≈ 3.12 µM) | 3 µg/mL (≈ 6.24 µM) | –

Reference: ChEMBL document CHEMBL1687765, “NagZ inactivation prevents and reverts beta-lactam resistance, driven by AmpD and PBP 4 mutations, in Pseudomonas aeruginosa” (2010)
